# Reference: ChEMBL document CHEMBL4689842, “EUbOPEN Chemogenomics Library wave 1” (2021)
# Test system: Fibroblast
# Experiment: Multiplex assay against human fibroblast
# Assay type: toxicity, cell-based
# Summary of the method: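 Tubulin, mitochondrial-mass and membrane-permeability phenotypes are per cents of healthy-nucleus cells. Cells were gated by CellPathfinder machine learning into Hoechst high-intensity objects or normal cells, normal cells into healthy, pyknosed or fragmented nuclei, and pyknosed cells into mitotic or apoptotic. Before that, live cells stained at seeding with Hoechst33342, BioTracker Green Microtubule Cytoskeleton Dye, MitoTracker Red and Annexin V Alexa Fluor 680 were imaged on a CQ1 microscope at 37°C and 5% CO2 after compound addition.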
# [1] = 12 h, 1 µM, compound concentration 1 uM, replicate 1
# [2] = 12 h, 1 µM, compound concentration 1 uM, replicate 2
# [3] = 12 h, 10 µM, compound concentration 10 uM, replicate 1
# [4] = 12 h, 10 µM, compound concentration 10 uM, replicate 2
# [5] = 24 h, 1 µM, compound concentration 1 uM, replicate 1
# [6] = 24 h, 1 µM, compound concentration 1 uM, replicate 2
# [7] = 24 h, 10 µM, compound concentration 10 uM, replicate 1
# [8] = 24 h, 10 µM, compound concentration 10 uM, replicate 2
# [9] = 48 h, 1 µM, compound concentration 1 uM, replicate 1
# [10] = 48 h, 1 µM, compound concentration 1 uM, replicate 2
# [11] = 48 h, 10 µM, compound concentration 10 uM, replicate 1
# [12] = 48 h, 10 µM, compound concentration 10 uM, replicate 2
smiles,measurement,setting,value
CCN1CCN(c2ccc(Nc3cc(N(C)C(=O)Nc4c(Cl)c(OC)cc(OC)c4Cl)ncn3)cc2)CC1 [INFIGRATINIB],Population Apoptotic (%),[1],55%
same,Population Fragmented Nuclei (%),[1],28%
same,Population Healthy Nuclei (%),[1],43%
same,Population Hoechst High Intensity Objects (%),[1],24%
same,Population Membrane Permeable-Phenotype (%),[1],2%
same,Population Mitochondria Different-Phenotype (%),[1],12%
same,Population Mitotic Cells (%),[1],44%
same,Population Normal (%),[1],75%
same,Population Pyknosed Nuclei (%),[1],27%
same,Population Tubulin-Different-Phenotype (%),[1],23%
same,Total Cell Count,[1],322
same,Population Apoptotic (%),[2],77%
same,Population Fragmented Nuclei (%),[2],63%
same,Population Healthy Nuclei (%),[2],20%
same,Population Hoechst High Intensity Objects (%),[2],38%
same,Population Membrane Permeable-Phenotype (%),[2],18%
same,Population Mitochondria Different-Phenotype (%),[2],27%
same,Population Mitotic Cells (%),[2],22%
same,Population Normal (%),[2],61%
same,Population Pyknosed Nuclei (%),[2],16%
same,Population Tubulin-Different-Phenotype (%),[2],45%
same,Total Cell Count,[2],89
same,Population Apoptotic (%),[3],61%
same,Population Fragmented Nuclei (%),[3],31%
same,Population Healthy Nuclei (%),[3],55%
same,Population Hoechst High Intensity Objects (%),[3],13%
same,Population Membrane Permeable-Phenotype (%),[3],5%
same,Population Mitotic Cells (%),[3],38%
same,Population Normal (%),[3],86%
same,Population Tubulin-Different-Phenotype (%),[3],3%
same,Total Cell Count,[3],195
same,Population Apoptotic (%),[4],75%
same,Population Fragmented Nuclei (%),[4],60%
same,Population Healthy Nuclei (%),[4],26%
same,Population Hoechst High Intensity Objects (%),[4],34%
same,Population Membrane Permeable-Phenotype (%),[4],17%
same,Population Mitochondria Different-Phenotype (%),[4],5%
same,Population Mitotic Cells (%),[4],25%
same,Population Normal (%),[4],65%
same,Population Pyknosed Nuclei (%),[4],12%
same,Population Tubulin-Different-Phenotype (%),[4],11%
same,Total Cell Count,[4],98
same,Population Apoptotic (%),[5],60%
same,Population Fragmented Nuclei (%),[5],15%
same,Population Healthy Nuclei (%),[5],44%
same,Population Hoechst High Intensity Objects (%),[5],36%
same,Population Membrane Permeable-Phenotype (%),[5],4%
same,Population Mitochondria Different-Phenotype (%),[5],29%
same,Population Mitotic Cells (%),[5],40%
same,Population Normal (%),[5],63%
same,Population Pyknosed Nuclei (%),[5],39%
same,Population Tubulin-Different-Phenotype (%),[5],40%
same,Total Cell Count,[5],259
same,Population Apoptotic (%),[6],66%
same,Population Fragmented Nuclei (%),[6],60%
same,Population Healthy Nuclei (%),[6],27%
same,Population Hoechst High Intensity Objects (%),[6],46%
same,Population Membrane Permeable-Phenotype (%),[6],0%
same,Population Mitochondria Different-Phenotype (%),[6],23%
same,Population Mitotic Cells (%),[6],33%
same,Population Normal (%),[6],53%
same,Population Pyknosed Nuclei (%),[6],12%
same,Population Tubulin-Different-Phenotype (%),[6],38%
same,Total Cell Count,[6],90
same,Population Apoptotic (%),[7],68%
same,Population Fragmented Nuclei (%),[7],26%
same,Population Healthy Nuclei (%),[7],61%
same,Population Hoechst High Intensity Objects (%),[7],15%
same,Population Mitochondria Different-Phenotype (%),[7],3%
same,Population Mitotic Cells (%),[7],31%
same,Population Normal (%),[7],84%
same,Population Pyknosed Nuclei (%),[7],11%
same,Population Tubulin-Different-Phenotype (%),[7],3%
same,Total Cell Count,[7],191
same,Population Apoptotic (%),[8],100%
same,Population Fragmented Nuclei (%),[8],56%
same,Population Healthy Nuclei (%),[8],32%
same,Population Hoechst High Intensity Objects (%),[8],34%
same,Population Membrane Permeable-Phenotype (%),[8],9%
same,Population Mitochondria Different-Phenotype (%),[8],9%
same,Population Mitotic Cells (%),[8],0%
same,Population Normal (%),[8],65%
same,Population Pyknosed Nuclei (%),[8],10%
same,Population Tubulin-Different-Phenotype (%),[8],9%
same,Total Cell Count,[8],99
CN1CCC(=C2c3ccccc3CC(=O)c3sccc32)CC1.O=C(O)/C=C/C(=O)O [KETOTIFEN FUMARATE],Population Apoptotic (%),[1],61%
same,Population Fragmented Nuclei (%),[1],26%
same,Population Healthy Nuclei (%),[1],41%
same,Population Hoechst High Intensity Objects (%),[1],12%
same,Population Membrane Permeable-Phenotype (%),[1],24%
same,Population Mitochondria Different-Phenotype (%),[1],3%
same,Population Mitotic Cells (%),[1],38%
same,Population Normal (%),[1],87%
same,Population Pyknosed Nuclei (%),[1],32%
same,Population Tubulin-Different-Phenotype (%),[1],37%
same,Total Cell Count,[1],149
same,Population Apoptotic (%),[2],75%
same,Population Fragmented Nuclei (%),[2],6%
same,Population Healthy Nuclei (%),[2],87%
same,Population Hoechst High Intensity Objects (%),[2],5%
same,Population Membrane Permeable-Phenotype (%),[2],10%
same,Population Mitochondria Different-Phenotype (%),[2],12%
same,Population Mitotic Cells (%),[2],25%
same,Population Normal (%),[2],94%
same,Population Pyknosed Nuclei (%),[2],6%
same,Population Tubulin-Different-Phenotype (%),[2],9%
same,Total Cell Count,[2],56
same,Population Apoptotic (%),[3],73%
same,Population Fragmented Nuclei (%),[3],21%
same,Population Healthy Nuclei (%),[3],51%
same,Population Hoechst High Intensity Objects (%),[3],16%
same,Population Membrane Permeable-Phenotype (%),[3],6%
same,Population Mitochondria Different-Phenotype (%),[3],23%
same,Population Mitotic Cells (%),[3],26%
same,Population Normal (%),[3],83%
same,Population Pyknosed Nuclei (%),[3],26%
same,Population Tubulin-Different-Phenotype (%),[3],84%
same,Total Cell Count,[3],168
same,Population Apoptotic (%),[4],33%
same,Population Fragmented Nuclei (%),[4],2%
same,Population Healthy Nuclei (%),[4],75%
same,Population Hoechst High Intensity Objects (%),[4],1%
same,Population Membrane Permeable-Phenotype (%),[4],15%
same,Population Mitochondria Different-Phenotype (%),[4],90%
same,Population Mitotic Cells (%),[4],66%
same,Population Normal (%),[4],98%
same,Population Pyknosed Nuclei (%),[4],22%
same,Population Tubulin-Different-Phenotype (%),[4],95%
same,Total Cell Count,[4],67
same,Population Apoptotic (%),[5],63%
same,Population Fragmented Nuclei (%),[5],25%
same,Population Healthy Nuclei (%),[5],45%
same,Population Hoechst High Intensity Objects (%),[5],12%
same,Population Membrane Permeable-Phenotype (%),[5],16%
same,Population Mitochondria Different-Phenotype (%),[5],6%
same,Population Mitotic Cells (%),[5],36%
same,Population Normal (%),[5],88%
same,Population Pyknosed Nuclei (%),[5],28%
same,Population Tubulin-Different-Phenotype (%),[5],38%
same,Total Cell Count,[5],150
same,Population Apoptotic (%),[6],100%
same,Population Fragmented Nuclei (%),[6],8%
same,Population Healthy Nuclei (%),[6],86%
same,Population Hoechst High Intensity Objects (%),[6],7%
same,Population Membrane Permeable-Phenotype (%),[6],9%
same,Population Mitochondria Different-Phenotype (%),[6],10%
same,Population Mitotic Cells (%),[6],0%
same,Population Normal (%),[6],92%
same,Population Pyknosed Nuclei (%),[6],5%
same,Population Tubulin-Different-Phenotype (%),[6],4%
same,Total Cell Count,[6],64
same,Population Apoptotic (%),[7],75%
same,Population Fragmented Nuclei (%),[7],33%
same,Population Healthy Nuclei (%),[7],51%
same,Population Hoechst High Intensity Objects (%),[7],16%
same,Population Membrane Permeable-Phenotype (%),[7],17%
same,Population Mitochondria Different-Phenotype (%),[7],28%
same,Population Mitotic Cells (%),[7],25%
same,Population Normal (%),[7],83%
same,Population Pyknosed Nuclei (%),[7],15%
same,Population Tubulin-Different-Phenotype (%),[7],83%
same,Total Cell Count,[7],189
same,Population Apoptotic (%),[8],59%
same,Population Fragmented Nuclei (%),[8],6%
same,Population Healthy Nuclei (%),[8],66%
same,Population Hoechst High Intensity Objects (%),[8],2%
same,Population Membrane Permeable-Phenotype (%),[8],22%
same,Population Mitochondria Different-Phenotype (%),[8],98%
same,Population Mitotic Cells (%),[8],40%
same,Population Normal (%),[8],97%
same,Population Pyknosed Nuclei (%),[8],27%
same,Population Tubulin-Different-Phenotype (%),[8],88%
same,Total Cell Count,[8],80
same,Population Apoptotic (%),[9],61%
same,Population Fragmented Nuclei (%),[9],34%
same,Population Healthy Nuclei (%),[9],52%
same,Population Hoechst High Intensity Objects (%),[9],16%
same,Population Membrane Permeable-Phenotype (%),[9],20%
same,Population Mitochondria Different-Phenotype (%),[9],2%
same,Population Mitotic Cells (%),[9],38%
same,Population Normal (%),[9],83%
same,Population Pyknosed Nuclei (%),[9],12%
same,Population Tubulin-Different-Phenotype (%),[9],34%
same,Total Cell Count,[9],170
same,Population Apoptotic (%),[10],40%
same,Population Fragmented Nuclei (%),[10],28%
same,Population Healthy Nuclei (%),[10],64%
same,Population Hoechst High Intensity Objects (%),[10],10%
same,Population Membrane Permeable-Phenotype (%),[10],18%
same,Population Mitochondria Different-Phenotype (%),[10],0%
same,Population Mitotic Cells (%),[10],60%
same,Population Normal (%),[10],89%
same,Population Pyknosed Nuclei (%),[10],6%
same,Population Tubulin-Different-Phenotype (%),[10],32%
same,Total Cell Count,[10],86
same,Population Apoptotic (%),[11],87%
same,Population Fragmented Nuclei (%),[11],41%
same,Population Healthy Nuclei (%),[11],53%
same,Population Hoechst High Intensity Objects (%),[11],31%
same,Population Membrane Permeable-Phenotype (%),[11],16%
same,Population Mitochondria Different-Phenotype (%),[11],9%
same,Population Mitotic Cells (%),[11],12%
same,Population Normal (%),[11],68%
same,Population Pyknosed Nuclei (%),[11],4%
same,Population Tubulin-Different-Phenotype (%),[11],68%
same,Total Cell Count,[11],260
same,Population Apoptotic (%),[12],0%
same,Population Fragmented Nuclei (%),[12],34%
same,Population Healthy Nuclei (%),[12],64%
same,Population Hoechst High Intensity Objects (%),[12],23%
same,Population Membrane Permeable-Phenotype (%),[12],13%
same,Population Mitochondria Different-Phenotype (%),[12],5%
same,Population Mitotic Cells (%),[12],100%
same,Population Normal (%),[12],76%
same,Population Pyknosed Nuclei (%),[12],1%
same,Population Tubulin-Different-Phenotype (%),[12],86%
same,Total Cell Count,[12],176
